# Shown are actives, neighbours in structure and some others; about 0.79% of the full set was active somewhere.
# mIAP activ: increases mouse intestinal alkaline phosphatase activity; muIAP, CDP-Star luminescence, 30 min; hits give high values; 1 = vehicle-only enzyme signal, 0 = enzyme-free wells; activation factor at 10 µM; hit rate 0.24% among 330,000;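 active = activation factor of at least 2 at 20 µM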
#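 also added = chemiluminescent substrate CDP-Star | test system = mouse IAP enzyme | signal = chemiluminescence readout | compound = DMSO-dissolved test compounds | incubation = 30 min at room temperature | benchmarks = DMSO wells, no-enzyme wells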
# bIAP activator: intestinal alkaline phosphatase (bovine) activation | purified bovine IAP, CDP-star luminescence, 30 min; hits give high values; fold of DMSO-control signal, blank-subtracted | activation factor at 20 µM | hit rate 0.17% among 200,000;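 active = activation factor of 2 or more at 20 µM, a signal rise over negative controls twice the positive control's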
# hIAP activ: human IAP activation | AID 2524 | purified human IAP, CDP-Star luminescence, 30 min; hits give high values; 1 = vehicle-only enzyme, 0 = enzyme-free background | hit rate 0.16% among 330,000 | P09923 | activation factor at 10 µM;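 active = activation factor of the enzyme at least 2-fold when tested at 20 µM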
# Target sequence (P09923 whole entry, looked up): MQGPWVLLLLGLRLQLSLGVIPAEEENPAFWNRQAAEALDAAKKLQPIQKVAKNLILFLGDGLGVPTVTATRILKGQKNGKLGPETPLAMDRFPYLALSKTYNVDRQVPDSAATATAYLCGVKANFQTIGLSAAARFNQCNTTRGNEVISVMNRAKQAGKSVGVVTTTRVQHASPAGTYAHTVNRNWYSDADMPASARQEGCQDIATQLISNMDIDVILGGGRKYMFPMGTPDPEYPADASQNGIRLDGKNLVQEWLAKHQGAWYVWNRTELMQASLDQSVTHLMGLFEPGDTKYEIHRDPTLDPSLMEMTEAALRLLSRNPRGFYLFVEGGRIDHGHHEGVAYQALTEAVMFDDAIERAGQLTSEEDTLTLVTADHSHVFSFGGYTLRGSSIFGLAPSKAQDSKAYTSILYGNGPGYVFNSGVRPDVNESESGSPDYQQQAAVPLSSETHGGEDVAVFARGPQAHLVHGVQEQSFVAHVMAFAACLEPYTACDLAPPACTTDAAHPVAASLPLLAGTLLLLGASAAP
# bIAP inhibitor: blocks bovine intestinal alkaline phosphatase activity. purified bovine IAP, CDP-star luminescence, 30 min. inhibition, % at 20 µM. 190,000 tested, under 10 active. AID 1019;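 active = over 50% inhibition of intestinal alkaline phosphatase at 20 µM in the single-dose screen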
#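 System: purified bovine intestinal alkaline phosphatase (IAP) enzyme; Input: IAP diluted 1/65,000,000 in the well; Measured by: CDP-star luminescence signal; Compound dosing: 20 µM single dose; Incubation: 30 min reaction at room temperature.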
# mIAP inh: blocks mouse intestinal alkaline phosphatase | purified mouse IAP, CDP-Star luminescence, 30 min | inhibition, % at 10 µM | hit rate 0.2% among 330,000 | AID 2806;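 active = inhibition of at least 40% at 10 µM in the primary screen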;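 note: plate controls were DMSO with enzyme for no effect and no enzyme wells for full effect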
# hIAP block: human IAP inhibition; P09923; purified IAP, CDP-Star luminescence, 30 min; inhibition, % at 10 µM; hit rate 0.12% among 330,000; AID 2544;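 active = inhibition reaching a set limit with compound at 10 µM in the primary screen, cut at about 35% in these data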;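 note: plate controls were DMSO wells with enzyme for no effect and no-enzyme buffer wells for full effect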
# An asterisk follows results filed as active; x = no result shown.
SMILES,mIAP activ,bIAP activator,hIAP activ,bIAP inhibitor,mIAP inh,hIAP block
Nc1ccc(-c2nnn(CC(=O)N3CCCCC3)n2)cc1,0.99,x,1.1,x,1,-12
CCn1c(CN2CCN(C(c3ccccc3)c3ccccc3)CC2)nc2c1c(=O)n(C)c(=O)n2C,1.1,x,0.97,x,-8,3
COc1ccccc1C1CC(c2ccccc2)=NN1C(=S)Nc1ccccc1 (configuration not stated),0.9,1,0.87,-3,10,13
CCN(CC)c1nc(OCCNC(=O)Nc2ccccc2)nc(N(CC)CC)n1,2.5*,1.4,1.1,-42,-148,-11
COCCN(C(=O)C1CC(=O)N(Cc2ccccc2)C1)c1nc(-c2ccc([N+](=O)[O-])cc2)cs1 (configuration not stated),0.9,x,0.86,x,10,14
O=C(CCCc1ccccc1)Nc1ccnn1C1CCN(Cc2ccccc2)CC1,1.6,x,1.9,x,-56,-95
COc1cc(/C=N/N=C2/C(=O)Nc3ccccc32)ccc1O,0.88,0.9,0.79,11,12,22
CC(C)N(CCNC(=O)c1ccc(CS(=O)(=O)c2c(Cl)cccc2Cl)o1)Cc1ccccc1,0.88,x,0.99,x,12,1
Cc1ccc(C(C)C)c(OCCNC(=S)Nc2cccc3ccccc23)c1,2.3*,0.5,1,46,-130,-4
Cc1ccc(S(=O)(=O)N2CCCN(C(=O)c3ccc(-n4nccc4C)cc3)CC2)cc1,1,x,0.94,x,-2,6
CC(C)c1ccc(OCC(=O)Nc2ccccc2C(=O)N2CCOCC2)cc1,1.1,x,1.4,x,-10,-36
COc1ccc(OCC(=O)NNC(=O)c2nn(C)c(=O)c3ccccc23)cc1,0.91,1.1,1.2,-6,9,-22
COc1ccc(-n2c(=O)c3ccccc3n(CC(=O)NCc3ccco3)c2=O)cc1,0.98,1.1,0.94,-10,2,6
O=C(CNC(=O)c1ccc(Cl)cc1Cl)Nc1ccc(F)cc1,0.98,x,1,x,2,-2
OC[C@@H]1[C@@H](c2ccc(F)cc2)C(c2cccc(Cl)c2)=NN1c1ccccc1,2.1*,x,x,x,-113,x
O=C(N/N=C/c1ccccc1Br)c1cccc(S(=O)(=O)N2CCOCC2)c1,1.1,x,1.1,x,-11,-9
COc1cc([C@H]2c3[nH]c4ccccc4c3C[C@H]3C(=O)N4[C@@H](c5cc(OC)c(OC)c(OC)c5)c5[nH]c6ccccc6c5C[C@H]4C(=O)N23)cc(OC)c1OC,3.8*,0.6,1.1,36,-276,-9
CCc1cc(Cn2nc(-c3ccccc3)cc2C(=O)NCc2ccc(C)cc2)on1,3.3*,x,0.77,x,-233,23
C[C@H]1NS(=O)(=O)c2ccc(Br)cc2O[C@H]1c1ccccc1,1.1,x,x,x,-5,x
O=C(COc1cc(Cl)c(Cl)cc1Cl)NC(=O)Nc1ccc2c(c1)OCCO2,1,2.6*,1,-164,-4,0
Cc1ccc(NC(=O)c2cccc(-n3cnnn3)c2)cc1Cl,0.67,x,0.99,x,33,1
O=C(O)CCCCCn1c(O)c(C=C2N=c3ccccc3=N2)sc1=S,0.6,0.8,1.3,24,40*,-30
COc1ccc(NC(=S)N2CCC(NC(=O)C3CCCCC3)CC2)cc1,0.93,x,0.91,x,7,9
Fc1cccc(/C=N/Nc2ncnc3nc[nH]c23)c1,1.1,1,2,0,-10,-97
COc1cccc2c1NC(C(=O)O)C1CC=CC21 (configuration not stated),0.43,0.9,1.1,12,57*,-7
SMILES,mIAP activ,bIAP activator,hIAP activ,bIAP inhibitor,mIAP inh,hIAP block
COc1ccc(C2C(C(=O)Nc3cc(OC)c(OC)c(OC)c3)c3ccccc3C(=O)N2C)cc1 (configuration not stated),2*,2.2*,1.4,-123,-102,-36
COc1ccc(Cc2nc3ccc(C(=O)NCc4ncc(C)[nH]4)cc3o2)cc1OC,0.5,x,0.94,x,50*,6
C#CCOCCOCCOCCNc1nc(N2CCN(C(=O)[C@H](Cc3cc4ccccc4[nH]3)n3cc([C@@H](N)C(C)CC)nn3)CC2)nc(N2CCN(C(=O)[C@H](Cc3cc4ccccc4[nH]3)n3cc([C@@H](N)CC(C)C)nn3)CC2)n1 (some centres not stated),1.4,5.4*,0.87,-442,-44,13
CC(C)C[C@@]12C(=O)N(c3cccc(Br)c3)C(=O)N1[C@H](c1ccc(Cl)cc1)[C@@H]1C(=O)N(C3CCCCC3)C(=O)[C@@H]12,0.54,x,0.84,x,46*,16
CCOC(=O)c1cccc(NC(=S)NCc2ccc(C)cc2)c1,2.4*,0.9,1.2,7,-143,-17
CC1=C(C#N)C(=O)N(C2CCS(=O)(=O)C2)C(=O)/C1=C\c1ccco1 (configuration not stated),0.53,x,1.1,x,47*,-8
O=C(Cc1ccc(Cl)cc1)Nc1cccc(S(=O)(=O)N2CCCCC2)c1,2.1*,x,0.89,x,-112,11
CC1COC(c2cccn2Cc2ccccc2Cl)=N1 (configuration not stated),0.99,1,0.86,2,1,14
CCC(=O)N1CCc2cc(S(=O)(=O)N3CCN(c4cc(Cl)ccc4C)CC3)ccc21,1.1,x,1.1,x,-9,-8
O=C(Nc1cccnc1)Nc1cc(Cl)cc(Cl)c1,2.5*,1.1,1,-6,-146,-2
FC(F)Sc1ccc(NC(=S)NCc2ccccc2)cc1,2.1*,0.9,1,8,-106,0
O=C(COC(=O)c1ccc(S(=O)(=O)NCc2ccco2)cc1)Nc1ccccc1,1,x,1,x,0,-4
Cc1oc(S(=O)(=O)N2CCCCC2)cc1NC(=O)Nc1ccc(Cl)cc1,2.6*,x,1.4,x,-156,-35
Cc1cccc(NC2=NC3(CCCCC3)N=C(N)N2)c1C,1.2,2.7*,0.95,-167,-16,5
COc1ccc(C(=O)/C(=C/c2cccs2)c2nc3ccccc3o2)cc1,0.55,1,0.88,-2,46*,12
COc1ccc(S(=O)(=O)N2CCc3ccccc32)cc1C(=O)NC1(C)CCS(=O)(=O)C1 (configuration not stated),0.91,x,1.1,x,10,-9
COc1cccc(C(C)NC(=S)NCc2ccc(Cl)cc2)c1 (configuration not stated),2.5*,0.8,1.2,23,-148,-22
CCOC(=O)C1C(c2ccc(O)c(O)c2)NC(=S)NC1(O)C(F)(F)F (configuration not stated),0.88,1,1,-1,12,-2
CC(C)CNC(=S)NC1CC2CCCC(C1)N2Cc1cccs1 (configuration not stated),2.6*,1.1,0.99,-14,-163,1
O=C(Oc1ccccc1C(=O)N1CCOCC1)c1ccc(F)cc1,1,x,0.99,x,0,1
COc1ccc(CCNC(=S)NC(=O)c2cccc([N+](=O)[O-])c2)cc1OC,0.98,x,1,x,2,0
COc1ccccc1/C=C/C=N/n1c(-c2ccco2)n[nH]c1=S,0.83,x,1.1,x,17,-14

# Screening data from PubChem.
